Bioassay records as filed in PubChem BioAssay.
Rows were chosen to be rich in hits. Some 2.3% of all compounds tested hit in one or more screens of this group.
HNF4A DNA FP: change in binding of human HNF4 alpha to DNA | 360,000 tested, 0.3% active | P41235 | HNF4a-FITC DNA binding, fluorescence polarization, 1 h | activity change, % at 10 µM; in the data active = activity change above about 30%, passing the limit was not always enough
CRFBP-R2 agonist: CRF-BP/CRF-R2 complex agonism; HEK293 CRF-R2/CRF-BP, calcium dye fluorescence (FLIPR); percent of saturating CRF peptide response; activation, % at 13.2 µM; 350,000 tested, 0.46% active;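 active = activation of at least 50%, plus an integration ratio under a set limit after plate pattern correction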
CRFR2-BP antag: CRF-BP/CRF-R2 complex antagonism. inhibition, % at 11.8 µM. HEK293 CRF-R2/CRF-BP, CRF-induced calcium fluorescence. AID 588475. 350,000 tested, 0.59% active;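 active = inhibition of the ligand-induced calcium signal above about 50% at the single tested concentration, limit read from the data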
TPT1 inhibitor: inhibitors of Candida albicans tRNA 2'-phosphotransferase TPT1 | inhibition, % at 5 µM | 300,000 tested, 0.81% active | recombinant caTPT1, FP RNA substrate dephosphorylation;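 active = inhibition above the mean of all tested compounds plus 3 SD, set per screening campaign, cut at about 24% in these data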
Rpn11 block: inhibitors of human proteasome Rpn11; 360,000 tested, 0.59% active; calls only at 20 µM; O00487; human 26S proteasome, Ub4-pepOG fluorescence polarization; 20S core pre-blocked with epoxomicin;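 active = inhibition at 20 µM, scaled to each plate's controls, above about 33%, limit read from the data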
Target sequence (O00487 whole entry, looked up): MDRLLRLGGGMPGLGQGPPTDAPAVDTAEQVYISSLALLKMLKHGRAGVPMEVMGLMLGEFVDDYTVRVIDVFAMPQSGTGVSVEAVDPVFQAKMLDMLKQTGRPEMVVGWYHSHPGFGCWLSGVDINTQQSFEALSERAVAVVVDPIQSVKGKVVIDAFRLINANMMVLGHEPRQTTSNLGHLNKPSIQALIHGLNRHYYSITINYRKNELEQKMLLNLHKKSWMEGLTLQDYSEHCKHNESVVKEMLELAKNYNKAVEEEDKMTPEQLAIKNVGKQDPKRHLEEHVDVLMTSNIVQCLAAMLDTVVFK
CSN inh: inhibitors of human CSN-mediated cullin deneddylation. Purified CSN, SCF-Nedd8-OG deneddylation, fluorescence polarization. inhibition, % at 12.5 µM. 360,000 tested, 0.38% active;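 active = pattern-corrected inhibition above about 35%, with an unprinted fluorescence ratio check between 0.5 and 1.5, limit read from the data, passing the limit was not always enough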
Target sequence (Q92905 whole entry, looked up, one chain of several): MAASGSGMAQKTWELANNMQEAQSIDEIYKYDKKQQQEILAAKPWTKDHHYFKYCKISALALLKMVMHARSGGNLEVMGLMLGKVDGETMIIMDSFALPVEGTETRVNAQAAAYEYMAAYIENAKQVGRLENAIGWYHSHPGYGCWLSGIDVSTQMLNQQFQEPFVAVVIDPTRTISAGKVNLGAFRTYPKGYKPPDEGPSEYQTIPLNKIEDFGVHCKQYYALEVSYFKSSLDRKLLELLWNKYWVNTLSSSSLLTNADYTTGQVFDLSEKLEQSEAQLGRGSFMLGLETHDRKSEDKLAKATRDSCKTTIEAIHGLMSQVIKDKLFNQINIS
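Test system: Human Csn5 produced in HEK293T cells | Compound: 12.5 µM single point | Times: 90 min, room temperature | Signal: Fluorescence polarization readout | Read-out basis: % inhibition of substrate cleavage by Csn5 | Controls: no-enzyme wells high, enzyme-with-substrate wells low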
Rpn11 confirm: Rpn11 inhibition confirmation, single concentration | shares compounds with Rpn11 block | purified human 26S proteasome, Ub4-pepOG fluorescence polarization; proteasome pretreated with epoxomicin | inhibition, % at 20 µM | AID 602318 | 1,900 tested, 29% active
MMP-2 counter: blocks human MMP-2, flagging nonselective RPN11 hits | inhibition, % at 20 µM | AID 602330 | 1,900 tested, 4% active | shares compounds with Rpn11 block | recombinant MMP-2, FRET peptide cleavage fluorescence;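 note: human MMP-2 activated beforehand with APMA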
Thrombin FP: thrombin (bovine) inhibition counter-screen; shares compounds with Rpn11 block; AID 602333; 1,900 tested, 13% active; inhibition, % at 20 µM; bovine thrombin cleavage of Ub4-pepOG, fluorescence polarization;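 active = mean inhibition at least 40% at 20 µM, or signal 3 deviations below plate average, so some actives read negative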
Large screens that a line does not name were inactive (follow-up assays come after a bar, where shown). Cut-off read from the data, not from the text of the source, unless noted: active = inhibition above about 40%; inactive = the rest.

c1cc(CN2CCN(C3CCCCCC3)CC2)ccn1	none
CC(C)N(C(=O)C[n+]1ccc(/C=N/O)cc1)C(C)C	Rpn11 block active | Rpn11 confirm inactive | MMP-2 counter inactive | Thrombin FP inactive
COc1ccc(CCNC(=O)[C@@H]2C[C@H]2c2ccccc2)cc1OC	none
Cc1ccccc1-n1c(C)cc(/C=C2/C(=N)N3C(c4ccccc4)=CSC3=NC2=O)c1C	Rpn11 block active | Rpn11 confirm inactive | MMP-2 counter inactive | Thrombin FP inactive
Cn1nc(C(=O)N2CCN(S(=O)(=O)c3ccc(Cl)cc3)CC2)c2ccccc2c1=O	none (no result: TPT1 inhibitor)
CCN1CC2=C(OC(N)=C(C#N)C2c2ccccc2)/C(=C\c2ccccc2)C1 (stereo unspecified)	none
O=C(NCc1cccnc1)/C(=C/c1ccc(-c2cccc(C(F)(F)F)c2)o1)NC(=O)c1ccccc1	none
CC1Nc2ncnc(N3CCc4ccccc4C3)c2N(Cc2ccc(Cl)cc2)C1=O (stereo unspecified)	Rpn11 block active | Rpn11 confirm inactive | MMP-2 counter inactive | Thrombin FP inactive
COc1ccc(C(=O)Nc2ccc(N3CCCC3)cc2)cc1	Rpn11 block active | Rpn11 confirm inactive | MMP-2 counter inactive | Thrombin FP inactive
O=C(O)C(c1ccccc1)N1C(=O)/C(=C\c2ccc(O)c(O)c2)SC1=S (stereo unspecified)	Rpn11 block active | Rpn11 confirm 61 | MMP-2 counter inactive | Thrombin FP 48
CCCCN=c1scc(-c2ccc3c(c2)NC(=O)CO3)n1N=C1CCCC1	Rpn11 block active | Rpn11 confirm 41.9 | MMP-2 counter inactive | Thrombin FP inactive
CS(=O)(=O)N1CCN(c2ccc([N+](=O)[O-])c(NCc3ccc(Cl)cc3)c2)CC1	Rpn11 block active, CSN inh 76.5 | Rpn11 confirm inactive | MMP-2 counter inactive | Thrombin FP inactive
COc1cc(C(=O)COC(=O)C2CCN(c3ccc(C(F)(F)F)cn3)CC2)ccc1OC(F)F	none
Cn1nc(-c2ccc(N3CCOCC3)c(NS(=O)(=O)c3ccccc3)c2)c2ccccc2c1=O	none
O=C(c1cnc(N2CCN(c3ncccn3)CC2)c2ccccc12)N1CCN(c2ccccn2)CC1	none
CCC(C)(C(=O)Nc1ccc2c(c1)OCCO2)N(C(C)=O)c1ccc(C(N)=O)cc1 (stereo unspecified)	Rpn11 block active | Rpn11 confirm inactive | MMP-2 counter inactive | Thrombin FP inactive
CCOc1ccc(C(=O)C2CCN(C(=O)c3ccccc3C(=O)O)CC2)cc1	none
COc1ccc(N(CC(=O)NCc2ccccc2OC)S(=O)(=O)c2ccccc2[N+](=O)[O-])c(OC)c1	none
N#C/C(=C\c1ccc(Cl)cc1)C(=O)Nc1cccnc1	Rpn11 block active | Rpn11 confirm inactive | MMP-2 counter inactive | Thrombin FP inactive
Nc1[nH]c(C(=O)c2ccccc2)c(-c2ccccc2Br)c1C(=O)NCCc1ccc(Cl)cc1Cl	none (no result: CRFBP-R2 agonist, CRFR2-BP antag, TPT1 inhibitor, Rpn11 block)
Cc1cccc(CSC(=N)N)c1	none
COc1ccc(Nc2nc3ccc(C)cc3cc2C#N)c(OC)c1	Rpn11 block active | Rpn11 confirm inactive | MMP-2 counter inactive | Thrombin FP inactive
CCOC(=O)/C(C#N)=C\c1cc(C)n(-c2ccccc2)c1C	none
CCN(CC)C(=O)Cn1nnc(-c2ccc(C)o2)n1	none
O=Cc1ccc(-c2nc3ccccc3s2)o1	none
COc1ccc(Cn2c(/C=C/c3ccccc3)nc3ccccc32)cc1	none
CCOc1ccc(N2C(=O)/C(=C\c3ccc(O)c(OC)c3)S(=O)(=O)C2c2cccc([N+](=O)[O-])c2)cc1 (stereo unspecified)	Rpn11 block active | Rpn11 confirm inactive | MMP-2 counter inactive | Thrombin FP inactive
COc1ccc(-c2cc(C(=O)Nc3cc(Cl)ccc3O)no2)cc1	Rpn11 block active | Rpn11 confirm inactive | MMP-2 counter inactive | Thrombin FP inactive
CCCN(CCC)CC(O)Cn1cc(/C=C/C(=O)c2ccccc2)c2ccccc21 (stereo unspecified)	Rpn11 block active (no result: TPT1 inhibitor) | Rpn11 confirm inactive | MMP-2 counter inactive | Thrombin FP inactive
CCC(=O)N(Cc1ccco1)c1nc(C(=O)Nc2ccc(Cl)cc2)c(C)s1	Rpn11 block active | Rpn11 confirm inactive | MMP-2 counter inactive | Thrombin FP inactive
COc1cc2c3nnc(-c4ccc(F)cc4)c-3cn(Cc3ccc(F)cc3)c2cc1OC	none
COCCNC(=O)c1c(NC(=O)c2nc(SC)ncc2Cl)sc2c1CCCC2	Rpn11 block active | Rpn11 confirm 45 | MMP-2 counter inactive | Thrombin FP inactive
CCOC(=O)c1cc2c(=Cc3ccc(N(C)C)cc3)c3ccccc3n2[n+]1C	HNF4A DNA FP 57, Rpn11 block active (no result: TPT1 inhibitor) | Rpn11 confirm inactive | MMP-2 counter inactive | Thrombin FP inactive
CCn1cc(C(=O)N2CCN(c3ccccc3F)CC2)c(=O)c2ccc(C)nc21	none
Cc1ccc(S(=O)(=O)NCC(=O)N(CCc2ccccc2)CC(=O)NCc2ccco2)cc1	none (no result: TPT1 inhibitor)
Cc1cc(Br)ccc1OCCN1CCCC1	none
Cn1c(=O)c(=O)n(C)c2cc(S(=O)(=O)N3CCCC3C(=O)NCc3ccco3)ccc21 (stereo unspecified)	none
Cc1nc2ccccn2c1-c1csc(NCc2ccco2)n1	Rpn11 block active | Rpn11 confirm inactive | MMP-2 counter inactive | Thrombin FP inactive
COc1cc(/C=C2\SC(=Nc3ccccc3OC)NC2=O)ccc1O	Rpn11 block active | Rpn11 confirm 47.4 | MMP-2 counter inactive | Thrombin FP 51.1
Cc1cc(-c2csc(NC(=O)c3cccc(S(=O)(=O)N(C)C)c3)n2)c(C)n1-c1ccccc1	Rpn11 block active | Rpn11 confirm inactive | MMP-2 counter inactive | Thrombin FP inactive
COc1cccc(CCNC(=O)C2CCC(=O)N(Cc3cccc(OC)c3)C2)c1 (stereo unspecified)	none
O=S1(=O)N=C2CCCCCN2C(c2ccccc2)N1 (stereo unspecified)	none
Cn1c(=O)[nH]c(=O)c2cc(C(=O)c3cc(F)ccc3O)cnc21	Rpn11 block active | Rpn11 confirm inactive | MMP-2 counter inactive | Thrombin FP inactive
